Assay: Toxicity liver stage against HepG2, at 10uM
Assay type: cell-based
Set-up: test concentration 10 uM, cell line HepG2-A16-CD81EGFP
Settings: human, HepG2-A16-CD81EGFP cells; read-out: INHIBITION
Method in brief: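 Uninfected HepG2-A16-CD81EGFP cells, 3 × 10^3 per well, 1536-well, plated on prespotted compound at 10 μM final, parasite-free screening media added to match infected plates; puromycin 10 μM positive, DMSO 0.5% negative; run in parallel with 48 h PbLuc assay at 37 °C, 5% CO2; viability by CellTiter-Glo luminescence, normalized to controls.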

Structure (SMILES)	cytotoxicity at 10 µM [%]
Cc1nn(C)c(Cl)c1S(=O)(=O)N(C)C	3.66
Cn1ccnc1CNC[C@H]1Cn2cc(-c3ccccc3)nc2CO1	-6.09
c1cc(-c2noc([C@@H]3CCCN3CC3CC3)n2)cc(N2CCCC2)n1	4.12
CS(=O)(=O)N1C[C@@H]2OCC(=O)N(CC3CCC3)[C@@H]2C1	8.94
COCCNC(=O)[C@@H](C)[C@@H]1CCc2c(C)cc(OCC(=O)O)c(C)c2C1	0.523
c1cncc(O[C@H]2COCCN(CC3CC3)C2)c1	3.38
CCn1nc(Br)nc1Sc1ccccc1NC(C)=O	-6.17
O=C(Cc1ccccc1Cl)NCC1CCN(Cc2ccsc2)CC1	-9.12
CCOc1ccccc1NC(=O)Nc1cc(N2CCCC2)ncn1	-0.113
O=C(NCC1CCOCC1)[C@@H]1C[C@@H]2[C@@H](CCN2Cc2ccoc2)O1	5
CNC(=O)N1CCC2(CC1)CC[C@@]1(C(=O)NC)CN(S(C)(=O)=O)C[C@@H]21	-3.91
Cc1ccc(N2CC[C@H]3OCC[C@@]3(C(=O)NCC3CC3)C2)nn1	3.22
Cc1noc(C)c1CN1CCC2(CC1)NC(=O)CC2c1cnn(C)c1 (stereo unspecified)	5.64
CC(=O)c1nn(-c2cccc(Cl)c2)c(C)c1C(C)=O	-3.55
COc1cccc2c3c(c(=O)n(C)c12)CCC(C)(C)O3	0.55
CC(NC(=O)c1ccc(Cl)cc1)c1nnc(SCC(N)=O)n1C (stereo unspecified)	6.27
CCn1nnc(NCc2ccc(-c3ccc(Br)cc3)o2)n1	-10.1
CCn1ccc(-c2cc(C(=O)O)n3nc(C)c(Cl)c3n2)n1	-3.48
CN(C)Cc1cnc(C2CCN(C(=O)c3cccc(Cl)c3)C2)[nH]1 (stereo unspecified)	-3.36
CN(C)c1nccc(C2CCCN2S(=O)(=O)c2cn(C)cn2)n1 (stereo unspecified)	-20.2
Cc1cc(C)nc(C2CCN(C(=O)c3cnc(N(C)C)nc3)C2)n1 (stereo unspecified)	-18.1

Structure (SMILES)	cytotoxicity at 10 µM [%]
COc1ccc(OC)c(C(O)CN2CCC(N3CCC(C)CC3)CC2)c1 (stereo unspecified)	-25.5
CN(C)CC(=O)N1CCCCC1c1nc(N)ncc1-c1ccccc1 (stereo unspecified)	-0.155
Cc1nn(C)c2ncc(NC(=O)N(C)Cc3cnn(C)c3)cc12	-0.768
CNC(=O)[C@@H](C)NC(=O)c1cc(-c2ccc(F)cc2)c(C)s1	-5.2
CC(Oc1ccc(F)c(F)c1)C(=O)N(CC(N)=O)C1CCCC1 (stereo unspecified)	-0.146
O=C(OCc1cccc(F)c1)c1cccc(C(=O)N2CCCC2)n1	-1.6
O=C1CN(C(=O)CSC2CCCc3ccccc32)CCN1 (stereo unspecified)	-9.45
O=C(CNC1CCc2ncnn2C1)NCCc1cccs1 (stereo unspecified)	-10.9
Cn1cc(C(=O)CC2CCCN2C(=O)c2ccc(Cl)o2)cn1 (stereo unspecified)	-4.57
CCC(CC)c1cc(CNC(=O)N2CCCN(C(C)=O)CC2)on1	-7.55
Cc1noc(CCCC(=O)NC(C)c2nnc3n2CCC3)n1 (stereo unspecified)	0.259
CCOCCN1CCN(Cc2nnc(C3CC3)o2)CC1	1.95
CCC(CC)C(=O)NCCC(=O)N1CCN(c2ccccn2)CC1	4.65
O=S(=O)(c1ccc(C(F)(F)F)cc1)N1CCC(OCc2ccccn2)C1 (stereo unspecified)	1.22
O=C1CCC(=O)N1CCN1CCOC(c2ccsc2)C1 (stereo unspecified)	7.55
Cc1nnc(NCCC(=O)NCc2ccccc2)c(C#N)c1C	-3.57
COCCOCCNS(=O)(=O)C1CS(=O)(=O)c2ccccc21 (stereo unspecified)	-15.3
Cn1ccnc1CCNS(=O)(=O)Cc1cccc(C#N)c1	0.867
Cc1cccc(OC2CCN(c3ncc(C#N)cc3Cl)CC2)n1	8.13
CCc1noc(CS(=O)(=O)C/C=C/c2ccccc2)n1	-18.4
CCN(Cc1nnnn1C1CC1)c1cc(C)ccc1C	9.21

Structure (SMILES)	cytotoxicity at 10 µM [%]
CCC(NCc1cccc(Cl)c1)c1ccccc1OCC(=O)NC (stereo unspecified)	-2.65
CS(=O)(=O)c1cccc(S(=O)(=O)NC(=O)CC2CCCC2)c1	-7.59
Cc1ccc(C2CSCCN2C(=O)c2ccnc(N(C)C)c2)o1 (stereo unspecified)	12.8
Cc1n[nH]c(C2CN(Cc3csc(C4CC4)n3)CCO2)n1 (stereo unspecified)	-0.18
CC(NC(=O)c1ccc(CS(C)(=O)=O)o1)c1ccc(F)c(F)c1 (stereo unspecified)	-5.85
CCC(CC)c1nnc(NC(=O)N2CCC(C(N)=O)CC2)s1	8.26
CCOc1ccnc(N2CCN(C(=O)CCc3ccsc3)CC2)n1	8.15
CCCN1C(=O)C2(CCCCC2)NC1c1cn(C)c(=O)n(C)c1=O (stereo unspecified)	4.45
O=C(NCC1CCS(=O)(=O)C1)c1sccc1-c1ccc(F)cc1 (stereo unspecified)	-1.79
Cc1ccc(C(=O)NC(C)CN2CCCC2=O)c(=O)[nH]1 (stereo unspecified)	-0.524
Cn1cc2c(n1)C(COCC1CC1)CN(Cc1ccccn1)C2 (stereo unspecified)	-1.8
CCc1nnsc1-c1nc(C(C)C)nn1-c1ccc2c(c1)OCO2	-9.69
O=C1CC2(CCN(Cc3ncc[nH]3)CC2)CN1Cc1ccc(Cl)cc1	5.85
CC(C)(C)N1CC(C(=O)NCc2noc(Cc3ccccc3)n2)CC1=O (stereo unspecified)	0.824
CO[C@H]1CN(C(C)C)C[C@@H]1NC(=O)Nc1cccc(SC)c1	2.85
CCN(CC)Cc1cc(C(=O)N2CCC3(CC2)NCCNC3=O)c(C)o1	4.01
CN1CC2(CCN(C(=O)CCCOCc3ccccc3)C2)OC1=O (stereo unspecified)	4.49
CN(CCc1ccccn1)[C@@H]1CCN(c2cc(C(N)=O)ccn2)C[C@H]1O	-9.17
CC(=O)N1CCNCC1c1cccc(C(=O)N(C)C)c1 (stereo unspecified)	4.45
CN(CCC(F)(F)F)C(=O)c1nc(S(C)(=O)=O)n2ccccc12	-7.51
CC(C)(C)c1nnc(CN2CCCC(Cn3cncn3)C2)o1 (stereo unspecified)	-6.31

Structure (SMILES)	cytotoxicity at 10 µM [%]
Cc1nc(C)n(CC2CCCN(CC(=O)Nc3nncs3)C2)n1 (stereo unspecified)	-3.79
Cc1cc(CN2CCN(C(=O)NC(C)Cn3ccnc3)CC2)no1 (stereo unspecified)	-8.54
N#CC1(C(=O)N2CCN(Cc3cscn3)CC2)CCCC1	-8.08
CCc1nc(CN(C(C)=O)C2CCN(Cc3cnc(C)cn3)C2)no1 (stereo unspecified)	-4.51
CCCC(Nc1c(C#N)c(=O)n(C)c(=O)n1C)c1ccc(F)cc1F (stereo unspecified)	-13.2
CC(C(=O)Nc1ncccn1)N1CCCN(c2nccs2)CC1 (stereo unspecified)	-2.55
CCOC(=O)CSc1nnc([C@@H](N)CC(C)C)o1	6.76
Cc1nc(COC[C@H]2CCC[C@@]23CN(C(C)C)CCO3)cs1	-86.7
CN(C)C(=O)c1ccc(C2CCCNC2)nc1 (stereo unspecified)	-20.7
Cn1cc(CN2CCC(F)(F)C3(CCN(c4ncc(F)cn4)C3)C2)cn1 (stereo unspecified)	1.2
COCCC(=O)NC1CCN(CC2(c3cccc(F)c3)CCCC2)CC1	-24.7
CN(C)c1ccc(CNCc2cnc(N3CCOCC3)nc2)cn1	9.44
CC1=N[C@@]2(CC[C@@H]3CN(CC4CC4)C[C@@H]32)C(=O)N1CC1CC1	3.82
O=C(c1n[nH]c2c1CN(C1CCOC1)CC2)N1CCCC1 (stereo unspecified)	-1.07
c1csc(CN2C[C@H](OCC3CC3)[C@H]3COC[C@H]32)n1	2.57
COCC1CC2(CCN(Cc3ccncc3)CC2)CN1C(C)C (stereo unspecified)	1.73
CCCn1nccc1NC(=O)CN1CCCC1Cn1cccn1 (stereo unspecified)	-5.47
O=C1CCCC2=Nc3nonc3NC(c3ccccc3F)C12 (stereo unspecified)	1.08

Source: ChEMBL document CHEMBL4513216, “Probing the Open Global Health Chemical Diversity Library for Multistage-Active Starting Points for Next-Generation Antimalarials” (ACS Infect Dis, 2020)
